In ChEMBL document CHEMBL1148762, “Lysosome and HER3 (ErbB3) selective anticancer agent kahalalide F: semisynthetic modifications and antifungal lead-exploration studies” (J Med Chem, 2007):
Converted amounts (≈) assume the structure as drawn. The source made the active and inactive calls. The calls are words filed in the database; no cut-off is given here.

Legend:
[1] = test system: HCC 2998; experiment: Cytotoxicity against human HCC2998 cells; assay type: functional
Summary of the method: (§1)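 NCI Developmental Therapeutics Program cell panel. GI50 is the concentration that reduces growth of treated cells to half that of untreated controls. TGI is the concentration that completely halts growth.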

[2] = test system: KM12; experiment: Cytotoxicity against human KM12 cells; assay type: functional; summary of the method: as §1
[3] = test system: Fusarium proliferatum; experiment: Antifungal activity against Fusarium proliferatum at 20 ug/mL after 3 days by fluorescence assay; assay type: functional, organism-based
Summary of the method: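 Fusarium proliferatum conidia in potato dextrose broth in a tube with the coumarin (DEAC)-labelled probe at 20 µg/mL, held at 24 ± 1 °C. Hyphae and mycelia were viewed at 4, 8, 16, 24, 48 and 72 h by light and epifluorescence microscopy at 400× and 1000×. Conidia were first checked for autofluorescence.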

[4] = test system: Staphylococcus aureus; experiment: Antimicrobial activity against methicillin-resistant Staphylococcus aureus; assay type: functional, organism-based
[5] = test system: Fusarium oxysporum; experiment: Antimicrobial activity against Fusarium oxysporum at 0.3 uM after 72 hrs by microtiter assay; assay type: functional
Summary of the method: (§2)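 96-well microdilution broth assay with conidia (3 × 10^5 conidia/mL, harvested from 7-day PDA cultures and filtered) against F. oxysporum, F. proliferatum and F. solani at 0.3, 3 and 30 µM. Plates were held at 24 ± 1 °C under a 12 h photoperiod. Growth was read at 620 nm at 24, 48 and 72 h and reported as percent inhibition from mean absorbance with standard error.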

[6] = test system: Candida albicans; experiment: Antimicrobial activity against Candida albicans ATCC 90028; assay type: functional, organism-based
[7] = test system: Mycobacterium tuberculosis; experiment: Antibacterial activity against Mycobacterium tuberculosis H37Rv at 16 ug/mL by micro plate alamar blue assay; assay type: functional
Summary of the method: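 M. tuberculosis H37Rv ATCC 27294 grown in BACTEC 12B medium; microplate Alamar blue assay (MABA). Primary screen at a single concentration of 16 µg/mL, read as percent inhibition.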

[8] = test system: Fusarium proliferatum; experiment: Antimicrobial activity against Fusarium proliferatum at 30 uM after 72 hrs by microtiter assay; assay type: functional; summary of the method: as §2
[9] = test system: Fusarium proliferatum; experiment: Antimicrobial activity against Fusarium proliferatum at 3 uM after 72 hrs by microtiter assay; assay type: functional; summary of the method: as §2
[10] = test system: Leishmania donovani; experiment: Antiparasitic activity against Leishmania donovani; assay type: functional, organism-based
[11] = test system: Fusarium solani; experiment: Antimicrobial activity against Fusarium solani at 30 uM after 48 hrs by microtiter assay; assay type: functional; summary of the method: as §2
[12] = test system: Mycobacterium tuberculosis; experiment: Antibacterial activity against Mycobacterium tuberculosis H37Rv by micro plate alamar blue assay; assay type: functional
[13] = test system: Mycobacterium intracellulare; experiment: Antimicrobial activity against Mycobacterium intracellular ATCC 23068; assay type: functional, organism-based
[14] = test system: Fusarium solani; experiment: Antimicrobial activity against Fusarium solani at 3 uM after 48 hrs by microtiter assay; assay type: functional; summary of the method: as §2
[15] = test system: Fusarium solani; experiment: Antimicrobial activity against Fusarium solani at 0.3 uM after 72 hrs by microtiter assay; assay type: functional; summary of the method: as §2
[16] = test system: A549; experiment: Cytotoxicity against human A549 cells; assay type: functional; summary of the method: as §1
[17] = test system: HT-29; experiment: Cytotoxicity against human HT29 cells; assay type: functional; summary of the method: as §1
[18] = test system: Fusarium solani; experiment: Antimicrobial activity against Fusarium solani at 3 uM after 72 hrs by microtiter assay; assay type: functional; summary of the method: as §2
[19] = test system: Fusarium oxysporum; experiment: Antimicrobial activity against Fusarium oxysporum at 30 uM after 48 hrs by microtiter assay; assay type: functional; summary of the method: as §2
[20] = test system: Fusarium proliferatum; experiment: Antimicrobial activity against Fusarium proliferatum at 0.3 uM after 72 hrs by microtiter assay; assay type: functional; summary of the method: as §2
[21] = test system: Fusarium oxysporum; experiment: Antimicrobial activity against Fusarium oxysporum at 3 uM after 48 hrs by microtiter assay; assay type: functional; summary of the method: as §2
[22] = test system: Escherichia coli; experiment: Antimicrobial activity against Escherichia coli; assay type: functional, organism-based
[23] = test system: Fusarium solani; experiment: Antimicrobial activity against Fusarium solani at 30 uM after 72 hrs by microtiter assay; assay type: functional; summary of the method: as §2
[24] = test system: ACHN; experiment: Cytotoxicity against human ACHN cells; assay type: functional; summary of the method: as §1
[25] = test system: UACC-257; experiment: Cytotoxicity against human UACC257 cells; assay type: functional; summary of the method: as §1
[26] = test system: Fusarium proliferatum; experiment: Fungicidal activity against Fusarium proliferatum at 30 uM after 72 hrs by microtiter plate assay; assay type: functional, organism-based
Summary of the method: (§3)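 After 72 h of microtiter broth exposure at 30 µM, 20 µL from each well was plated onto compound-free potato dextrose agar and incubated 3 days at 28 °C. No regrowth was scored fungicidal; regrowth was scored fungistatic.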

[27] = test system: Fusarium proliferatum; experiment: Antimicrobial activity against Fusarium proliferatum at 3 uM after 48 hrs by microtiter assay; assay type: functional; summary of the method: as §2
[28] = test system: SNB-75; experiment: Cytotoxicity against human SNB75 cells; assay type: functional; summary of the method: as §1
[29] = test system: Fusarium solani; experiment: Fungicidal activity against Fusarium solani at 30 uM after 72 hrs by microtiter assay; assay type: functional, organism-based; summary of the method: as §3
[30] = test system: Hs-578T; experiment: Cytotoxicity against human HS578T cells; assay type: functional; summary of the method: as §1
[31] = test system: Fusarium oxysporum; experiment: Antimicrobial activity against Fusarium oxysporum at 30 uM after 72 hrs by microtiter assay; assay type: functional; summary of the method: as §2
[32] = test system: RPMI-8226; experiment: Cytotoxicity against human RPMI8226 cells; assay type: functional; summary of the method: as §1
[33] = test system: Aspergillus fumigatus; experiment: Antimicrobial activity against Aspergillus fumigatus ATCC 90906; assay type: functional, organism-based
[34] = test system: Fusarium oxysporum; experiment: Antimicrobial activity against Fusarium oxysporum at 0.3 uM after 48 hrs by microtiter assay; assay type: functional; summary of the method: as §2
[35] = test system: Fusarium oxysporum; experiment: Antimicrobial activity against Fusarium oxysporum at 3 uM after 72 hrs by microtiter assay; assay type: functional; summary of the method: as §2
[36] = test system: Cryptococcus neoformans; experiment: Antimicrobial activity against Cryptococcus neoformans ATCC 90113; assay type: functional, organism-based
[37] = test system: NCI-H322M; experiment: Cytotoxicity against human NCI-H322M cells; assay type: functional; summary of the method: as §1
[38] = test system: HCT-15; experiment: Cytotoxicity against human HCT15 cells; assay type: functional; summary of the method: as §1
[39] = test system: SK-OV-3; experiment: Cytotoxicity against human SK-OV3 cells; assay type: functional; summary of the method: as §1
[40] = test system: Fusarium oxysporum; experiment: Fungicidal activity against Fusarium oxysporum at 30 uM after 72 hrs by microtiter plate assay; assay type: functional, organism-based; summary of the method: as §3
[41] = test system: Fusarium proliferatum; experiment: Antimicrobial activity against Fusarium proliferatum at 0.3 uM after 48 hrs by microtiter assay; assay type: functional; summary of the method: as §2
[42] = test system: Fusarium solani; experiment: Antimicrobial activity against Fusarium solani at 0.3 uM after 48 hrs by microtiter assay; assay type: functional; summary of the method: as §2
[43] = test system: PC-3; experiment: Cytotoxicity against human PC3 cells; assay type: functional; summary of the method: as §1
[44] = test system: Fusarium proliferatum; experiment: Antimicrobial activity against Fusarium proliferatum at 30 uM after 48 hrs by microtiter assay; assay type: functional; summary of the method: as §2

Structure (SMILES): C/C=C1\NC(=O)[C@H](Cc2ccccc2)NC(=O)[C@@H](C(C)C)NC(=O)[C@@H]([C@H](C)CC)NC(=O)[C@H](NC(=O)[C@H](NC(=O)[C@H](CCCN)NC(=O)[C@H]2CCCN2C(=O)[C@H](NC(=O)[C@@H](NC(=O)[C@@H](NC(=O)[C@H](NC(=O)CCCC(C)C)C(C)C)[C@@H](C)O)C(C)C)C(C)C)[C@H](C)CC)[C@H](C)OC(=O)[C@H](C(C)C)NC1=O [KAHALALIDE F]
- GI50 [1]: 0.288 µM
- TGI [1]: 0.616 µM
- GI50 [2]: 0.182 µM
- TGI [2]: 0.363 µM
- Activity [3]: Active
- Activity [4]: inactive
- inhibition at 0.3 µM [5]: 0%
- IC50 [6]: 3.02 µM
- MFC [6]: 20 µM (≈ 29.6 µg/mL)
- MIC [6]: 10 µM (≈ 14.8 µg/mL)
- inhibition at 16 µg/mL [7]: 67%
- inhibition at 30 µM [8]: 100%
- inhibition at 3 µM [9]: 0%
- IC50 [10]: 17 mg/L (≈ 11.5 µM)
- IC90 [10]: 34 mg/L (≈ 23 µM)
- inhibition at 30 µM [11]: 98.9%
- MIC [12]: > 16 mg/L
- IC50 [13]: > 20 µM
- MBC [13]: > 20 µM
- MIC [13]: > 20 µM
- inhibition at 3 µM [14]: 9.9%
- inhibition at 0.3 µM [15]: 0%
- GI50 [16]: 0.135 µM
- TGI [16]: 0.302 µM
- GI50 [17]: 0.162 µM
- TGI [17]: 0.316 µM
- inhibition at 3 µM [18]: 0%
- inhibition at 30 µM [19]: 100%
- inhibition at 0.3 µM [20]: 0%
- inhibition at 3 µM [21]: 0%
- Activity [22]: inactive
- inhibition at 30 µM [23]: 99.9%
- GI50 [24]: 1.66 µM
- TGI [24]: 3.24 µM
- GI50 [25]: 1.02 µM
- TGI [25]: 2.82 µM
- Activity [26]: Active
- inhibition at 3 µM [27]: 0%
- GI50 [28]: 0.224 µM
- TGI [28]: 1.91 µM
- Activity [29]: Active
- GI50 [30]: 0.162 µM
- TGI [30]: 0.479 µM
- inhibition at 30 µM [31]: 99.6%
- GI50 [32]: 1.74 µM
- TGI [32]: 6.92 µM
- IC50 [33]: 3.21 µM
- MFC [33]: 20 µM (≈ 29.6 µg/mL)
- MIC [33]: 10 µM (≈ 14.8 µg/mL)
- inhibition at 0.3 µM [34]: 0%
- inhibition at 3 µM [35]: 0%
- IC50 [36]: 1.53 µM
- MFC [36]: 5 µM (≈ 7.39 µg/mL)
- MIC [36]: 5 µM (≈ 7.39 µg/mL)
- GI50 [37]: 0.191 µM
- TGI [37]: 0.372 µM
- GI50 [38]: 0.269 µM
- TGI [38]: 0.741 µM
- GI50 [39]: 0.191 µM
- TGI [39]: 0.355 µM
- Activity [40]: Active
- inhibition at 0.3 µM [41]: 0%
- inhibition at 0.3 µM [42]: 0%
- GI50 [43]: 0.17 µM
- TGI [43]: 0.324 µM
- inhibition at 30 µM [44]: 99.8%
